We go through six sequences from PMC12034384 (ImmunoHorizons, 2025).

In data set [1] the test system is Jurkat. Kind of data set: Cytotoxicity of peptides. It counts as cell-based, human. To be noted: Fig. S1; concentrations up to 100 μM.
Data set [2] concerns murine CD4+ T cells. In words: IL-2 production of murine CD4+ T cells after anti-CD3/anti-CD28, ELISA. It counts as cell-based. To be noted: 30 min preincubation, anti-CD3/anti-CD28 48 h, n = 4. The method in brief: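 CD4⁺ T cells were purified from mouse spleen with a CD4⁺ isolation kit and cultured in RPMI 1640, 10% FBS, 50 μM 2-mercaptoethanol. After 30 min preincubation with test or control peptide, cells were stimulated 48 h on immobilized anti-mouse CD3 (145-2C11, 3 μg/ml) plus anti-CD28 (PV-1, 1 μg/ml). Mouse IL-2 in supernatant was measured by ELISA. Mean ± SEM, n = 4 independent experiments, Sidak's test.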
In general terms: ELISA stands for enzyme-linked immunosorbent assay.

For data set [3], the system named is HeLa human epithelial-like cells. In words: Spontaneous proliferation of HeLa cells. It counts as cell-based.
Data set [4] concerns Jurkat cells. Kind of data set: IL-2 production after anti-CD3/anti-CD28 stimulation, ELISA. It counts as cell-based, human. To be noted: 30 min preincubation, immobilized anti-CD3 (3 μg/ml)/anti-CD28 (1 μg/ml) 48 h, n = 4. The method in brief:
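Jurkat cells were kept in RPMI 1640 with 10% FBS and 50 μM 2-mercaptoethanol. They were preincubated 30 min with test peptide or control peptide, then stimulated 48 h on immobilized anti-human CD3 (OKT3, 3 μg/ml) plus anti-CD28 (CD28.8, 1 μg/ml). Human IL-2 in supernatant was measured by ELISA. Mean ± SEM of 4 independent experiments, Sidak's test.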

Data set [5] relates to mice. Kind of data set: Tolerability in treated mice. It counts as in vivo. To be noted: within the effective concentration range; data not shown.
The test system of data set [6] is EL-4 cells. In words: Spontaneous proliferation of EL-4 cells. It counts as cell-based, murine. To be noted: 30 min preincubation, WST-8, n = 3. A digest of the protocol: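 Murine EL-4 T lymphoma cells were grown in RPMI 1640 with 10% FBS and 50 μM 2-mercaptoethanol without stimulation. They were preincubated 30 min with test or control peptide, and spontaneous proliferation was read with WST-8 reagent. Mean ± SEM of 3 independent experiments; Sidak's multiple comparisons.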
Background: Tetrazolium assays rely on reduction of a dye to a coloured formazan, in cell work by metabolically active cells.

Data set [7] relates to murine B cells. Kind of data set: IgM-mediated IL-6 and IL-10 production in murine B cells. To be noted: compared with iCont-treated B cells. It counts as cell-based.
The conditions of data set [8]: cited from earlier work.
Data set [9] relates to EAE mice. In words: Experimental autoimmune encephalomyelitis. It counts as in vivo, C57BL/6 mice.
Data set [10] concerns Ramos human B lymphoma cells. Kind of data set: Spontaneous proliferation of Ramos cells. It counts as cell-based.
For data set [11], the system named is STAP-1–ITK interaction. In words: Coimmunoprecipitation, STAP-1–ITK interaction. To be noted: Fig. 2G. It counts as binding, human.
Where [12] appears, read: EAE mice, 40 µg/mouse i.v., vs iCont, n = 5.
The mark [13] stands for this setting: EAE mice, day 14 after MOG immunization, vs iCont, n = 10 to 12.
[14] abbreviates: EAE mice, day 14 after MOG immunization, vs iCont, n = 10 to 14.

Turning to RRRRRRRRGGTDKKSIIYVDKLDIVDLTCL [N58-77], the cytotoxicity entry in [1] is given as “high cytotoxicity from the concentration of 3 μM”.
RRRRRRRRGGPLYFEGFLLIKRSGYREYE [N26-43]: in data set [1], the cytotoxicity entry is “high cytotoxicity from the concentration of 3 μM”.
Take RRRRRRRRGGTTLFF [iSP1]: the “IL-2 production upon TCR stimulation” value in data set [2] was “inhibited in CD4^+ T cells”. Moreover, in data set [3], the spontaneous proliferation result was “did not inhibit”. The “IL-2 production following TCR stimulation” value in [4] is “suppressed by iSP1 treatment in a concentration-dependent manner”. Also, the “abnormal phenotypes in treated mice” value in data set [5] was “did not show any abnormal phenotypes”. Also, the spontaneous cell proliferation result in [6] is recorded as “exhibited suppressed cell proliferation”. In data set [7], the “IgM-mediated IL-6 production” value was “no inhibition” and the “IgM-mediated IL-10 production” value is recorded as “no inhibition”. For the same sequence, in data set [8], the “stability of cell-penetrating R8 sequence in vivo” value is “unstable and easy to dissociate in vivo”. For the same sequence, the “area under the curve of EAE clinical score” value in data set [9] (40 µg/mouse i.v. every other day, days 8–20, vs iCont, n = 20) is “significantly lower”. In addition, in data set [9] (setting [12]), the “demyelination in spinal cord (Luxol Fast Blue staining)” value is given as “suppressed” and the “immune cell infiltration in spinal cord (H&E staining)” value was “suppressed”. In data set [9] (setting [13]), the “frequency of Th1 cells (IFN-γ expressing) among CD4+ cells in CNS” value is “significantly lower” and the “frequency of Th17 cells (IL-17 expressing) among CD4+ cells in CNS” value is “significantly lower”. Further, in data set [9] (setting [14]), the “absolute number of Th1 cells (IFN-γ expressing CD4+ T cells) in CNS” value is on record as “significantly lower” and the “absolute number of Th17 cells (IL-17 expressing CD4+ T cells) in CNS” value is given as “significantly lower”. For the same sequence, in [10], the spontaneous proliferation result is recorded as “did not inhibit”. For the same sequence, the “STAP-1–ITK interaction” value in [11] is “suppressed”.
RRRRRRRRGGEYEHYWTELRGTTLFFYTD [N41-59]: the cytotoxicity result in data set [1] is given as “did not show significant cytotoxicity up to the concentration of 100 μM”.
The same measure, in the same setting: then RRRRRRRRGGDLTCLTEQNSTEKNCAKFTL [N73-92], with “high cytotoxicity at the concentration of 100 μM”; and RRRRRRRRGGRRIFQERLKITALPLYFEGF [N12-31], with “high cytotoxicity from the concentration of 3 μM”.
